Measurements: ChEMBL document CHEMBL1649319, “In vitro antifungal activities of isavuconazole and comparators against rare yeast pathogens” (2010)
In brackets after ≈: the same amount, converted by molar mass.

How the values were obtained:
Assay type in all cases: functional
[1] = system: Trichosporon inkin; experiment: Antifungal activity against Trichosporon inkin after 48 hrs by Etest
How it was run: (§1)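 Etest on 2% glucose-RPMI agar. Yeast suspensions were swabbed across the plates and strips applied, then incubated at 35°C for 48 h. MIC was the lowest concentration where the elliptical inhibition zone border met the strip scale. Each reading was raised to the next 2-fold dilution on the CLSI scale and converted to log2. Isolates were revived from −70°C stocks on potato dextrose or Sabouraud agar.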

[2] = system: Rhodotorula mucilaginosa; experiment: Antifungal activity against Rhodotorula mucilaginosa after 7 days by broth microdilution method; conditions: 168 h
[3] = system: Rhodotorula mucilaginosa; experiment: Antifungal activity against Rhodotorula mucilaginosa after 48 hrs by broth microdilution method
How it was run: (§2)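 CLSI M27-A3 broth microdilution. Isolates were identified by ITS1-5.8S-ITS2 sequencing, kept at −70°C in sterile water, and revived on potato dextrose or Sabouraud agar. Drug ranges in wells were 0.015–16 or 0.125–128 μg/ml, depending on the agent. Plates were incubated at 35°C and MICs read visually at 48 h. QC strains were C. krusei ATCC 6258 and C. parapsilosis ATCC 22019.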

[4] = system: Saccharomyces cerevisiae; experiment: Antifungal activity against Saccharomyces cerevisiae after 48 hrs by broth microdilution method; how it was run: as §2
[5] = system: Cutaneotrichosporon mucoides; experiment: Antifungal activity against Trichosporon mucoides after 48 hrs by Etest; how it was run: as §1
[6] = system: Rhodotorula mucilaginosa; experiment: Antifungal activity against Rhodotorula mucilaginosa after 7 days by Etest; conditions: 168 h
[7] = system: Magnusiomyces capitatus; experiment: Antifungal activity against Dipodascus capitatus after 4 days by Etest; conditions: 96 h
[8] = Antifungal activity against Trichosporon jirovecii after 48 hrs by Etest; conditions: Cutaneotrichosporon jirovecii; how it was run: as §1
[9] = system: Cutaneotrichosporon mucoides; experiment: Antifungal activity against Trichosporon mucoides assessed as percent susceptible isolates after 48 hrs by broth microdilution method
How it was run: (§3)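 Broth microdilution MICs (CLSI, 35°C, visual read at 48 h) were sorted into categories using CLSI M27-A3 triazole breakpoints. Susceptible was ≤1 or ≤8 μg/ml, SDD was 2 or 16–32 μg/ml, and resistant was ≥4 or ≥64 μg/ml, depending on the agent. Each category is the percentage of isolates falling in it.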

[10] = system: Trichosporon inkin; experiment: Antifungal activity against Trichosporon inkin after 48 hrs by broth microdilution method; how it was run: as §2
[11] = Antifungal activity against Trichosporon domesticum after 48 hrs by Etest; conditions: Apiotrichum domesticum; how it was run: as §1
[12] = system: Trichosporon asahii; experiment: Antifungal activity against Trichosporon asahii after 48 hrs by Etest; how it was run: as §1
[13] = system: Rhodotorula mucilaginosa; experiment: Antifungal activity against Rhodotorula mucilaginosa after 48 hrs by Etest; how it was run: as §1
[14] = system: Magnusiomyces capitatus; experiment: Antifungal activity against Dipodascus capitatus after 3 days by broth microdilution method; conditions: 72 h
[15] = system: Magnusiomyces capitatus; experiment: Antifungal activity against Dipodascus capitatus after 48 hrs by Etest; how it was run: as §1
[16] = system: Trichosporon asahii; experiment: Antifungal activity against Trichosporon asahii after 48 hrs by broth microdilution method; how it was run: as §2
[17] = Antifungal activity against Trichosporon domesticum after 48 hrs by broth microdilution method; conditions: Apiotrichum domesticum; how it was run: as §2
[18] = system: Cutaneotrichosporon mucoides; experiment: Antifungal activity against Trichosporon mucoides assessed as percent susceptible/dose-dependent isolates after 48 hrs by broth microdilution method; how it was run: as §3
[19] = system: Magnusiomyces capitatus; experiment: Antifungal activity against Dipodascus capitatus after 48 hrs by broth microdilution method; how it was run: as §2
[20] = system: Cutaneotrichosporon mucoides; experiment: Antifungal activity against Trichosporon mucoides after 48 hrs by broth microdilution method; how it was run: as §2
[21] = system: Trichosporon; experiment: Antifungal activity against Trichosporon sp. after 4 days by Etest; conditions: 96 h
[22] = system: Trichosporon; experiment: Antifungal activity against Trichosporon sp. after 3 days by broth microdilution method; conditions: 72 h
[23] = system: Saccharomyces cerevisiae; experiment: Antifungal activity against Saccharomyces cerevisiae after 48 hrs by Etest; how it was run: as §1
[24] = system: Saccharomyces cerevisiae; experiment: Antifungal activity against Saccharomyces cerevisiae after 5 days by broth microdilution method; conditions: 120 h
[25] = Antifungal activity against Trichosporon jirovecii after 48 hrs by broth microdilution method; conditions: Cutaneotrichosporon jirovecii; how it was run: as §2

## OC(Cn1cncn1)(Cn1cncn1)c1ccc(F)cc1F [FLUCONAZOLE]
[1]
  MIC50: 1 µg/mL (≈ 3.27 µM)
  MIC90: 4 µg/mL (≈ 13.1 µM)
[2]
  MIC: > 128 µg/mL
  MIC50: > 128 µg/mL
  MIC90: > 128 µg/mL
[3]
  MIC: > 128 µg/mL
  MIC50: > 128 µg/mL
  MIC90: > 128 µg/mL
[4]
  MIC50: 4 µg/mL (≈ 13.1 µM)
  MIC90: 16 µg/mL (≈ 52.2 µM)
[5]
  MIC50: 1 µg/mL (≈ 3.27 µM)
  MIC90: 4 µg/mL (≈ 13.1 µM)
[6]
  MIC: > 128 µg/mL
  MIC50: > 128 µg/mL
  MIC90: > 128 µg/mL
[7]
  MIC50: 1 µg/mL (≈ 3.27 µM)
  MIC90: 4 µg/mL (≈ 13.1 µM)
[8]
  MIC50: 1 µg/mL (≈ 3.27 µM)
  MIC90: 4 µg/mL (≈ 13.1 µM)
[9]
  MIC50: 2 µg/mL (≈ 6.53 µM)
  MIC90: 8 µg/mL (≈ 26.1 µM)
[10]
  MIC50: 2 µg/mL (≈ 6.53 µM)
  MIC90: 8 µg/mL (≈ 26.1 µM)
[11]
  MIC50: 1 µg/mL (≈ 3.27 µM)
  MIC90: 4 µg/mL (≈ 13.1 µM)
[12]
  MIC50: 1 µg/mL (≈ 3.27 µM)
  MIC90: 4 µg/mL (≈ 13.1 µM)
[13]
  MIC: > 128 µg/mL
  MIC50: > 128 µg/mL
  MIC90: > 128 µg/mL
[14]
  MIC50: 4 µg/mL (≈ 13.1 µM)
  MIC90: 16 µg/mL (≈ 52.2 µM)
[15]
  MIC50: 1 µg/mL (≈ 3.27 µM)
  MIC90: 4 µg/mL (≈ 13.1 µM)
[16]
  MIC50: 2 µg/mL (≈ 6.53 µM)
  MIC90: 8 µg/mL (≈ 26.1 µM)
[17]
  MIC50: 2 µg/mL (≈ 6.53 µM)
  MIC90: 8 µg/mL (≈ 26.1 µM)
[18]
  MIC50: 2 µg/mL (≈ 6.53 µM)
  MIC90: 8 µg/mL (≈ 26.1 µM)
[19]
  MIC50: 4 µg/mL (≈ 13.1 µM)
  MIC90: 16 µg/mL (≈ 52.2 µM)
[20]
  MIC50: 2 µg/mL (≈ 6.53 µM)
  MIC90: 8 µg/mL (≈ 26.1 µM)
[21]
  MIC50: 1 µg/mL (≈ 3.27 µM)
  MIC90: 4 µg/mL (≈ 13.1 µM)
[22]
  MIC50: 2 µg/mL (≈ 6.53 µM)
  MIC90: 8 µg/mL (≈ 26.1 µM)
[23]
  MIC50: 4 µg/mL (≈ 13.1 µM)
  MIC90: 64 µg/mL (≈ 209 µM)
[24]
  MIC50: 4 µg/mL (≈ 13.1 µM)
  MIC90: 16 µg/mL (≈ 52.2 µM)
[25]
  MIC50: 2 µg/mL (≈ 6.53 µM)
  MIC90: 8 µg/mL (≈ 26.1 µM)
